Measurements: ChEMBL document CHEMBL1122142, “Synthesis and antiinflammatory activity of hexahydrothiopyrano[4,3-c]pyrazoles and related analogues” (J Med Chem, 1982)

How the values were obtained:
Cavia porcellus [1] = assay: Tested in delayed hypersensitivity skin reaction (DHSR) after subcutaneous administration, activity reported as percent inhibition of erythema/induration of lesion; 4/0; assay type: functional
Outline: (§1)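 Male Hartley guinea pigs were sensitized with Mycobacterium tuberculosis in Freund's incomplete adjuvant, injected into each hind footpad and subcutaneously at the neck. After 3 weeks, 1.2 μg PPD was given intradermally. Compound in sesame oil was given sc, 3 animals per group, 30 min before and 5 h after PPD; screening dose 50 mg/kg.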

Mus musculus [2] = assay: Inhibition of Mouse Active Arthus reaction following 150 mg/Kg i.p.; 41-60% inhibition.; assay type: functional; conditions: Mus musculus, ip
Mus musculus [3] = assay: The compound was evaluated for the mouse active Arthus (MAA) reaction activity for an ip dose of 150 mg/kg in mouse; 31-40%; assay type: functional; conditions: route intraperitoneal
Outline: (§2)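 CD-1 mice were sensitized ip with a 1:1 Freund's complete adjuvant emulsion containing BSA in saline, 5 weeks before challenge. Compound was suspended in 1% Na CMC in pyrogen-free saline and given as one ip or oral dose 1 h before skin challenge with BSA. Screening doses were 150 mg/kg ip and 300 mg/kg po, with some at 75 or 50 mg/kg ip. Lesions were excised 3.5 h after challenge and weighed against controls.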

Cavia porcellus [4] = assay: Tested in delayed hypersensitivity skin reaction (DHSR) after subcutaneous administration, activity reported as percent inhibition of erythema/induration of lesion; 10/8; assay type: functional
Mus musculus [5] = assay: The compound was evaluated for the mouse active Arthus (MAA) reaction activity for an ip screening dose of 75 mg/kg in mouse; 31-40%; assay type: functional; conditions: route intraperitoneal; outline: as §2
Mus musculus [6] = assay: Mouse active Arthus (MAA) reaction activity was determined for an ip dose of 150 mg/kg in mouse; assay type: functional; conditions: route intraperitoneal
Mus musculus [7] = assay: Mouse active Arthus (MAA) reaction activity was determined for an ip dose of 150 mg/kg in mouse; 31-40%; assay type: functional; conditions: route intraperitoneal
Cavia porcellus [8] = assay: Tested in delayed hypersensitivity skin reaction (DHSR) after subcutaneous administration, activity reported as percent inhibition of erythema/induration of lesion; 1/20; assay type: functional
Mus musculus [9] = assay: Inhibition of Mouse active Arthus (MAA) reaction activity was determined for peroral dose of 150 mg/kg in mouse; 21-30%; assay type: functional; conditions: route oral
Cavia porcellus [10] = assay: Tested in delayed hypersensitivity skin reaction (DHSR) after subcutaneous administration, activity reported as percent inhibition of erythema/induration of lesion; 11/66; assay type: functional
Mus musculus [11] = organism: Mus musculus; assay: Mouse active Arthus (MAA) reaction activity was determined for peroral dose of 300 mg in mouse; 21-30%; assay type: functional
Cavia porcellus [12] = assay: Tested in delayed hypersensitivity skin reaction (DHSR) after subcutaneous administration, activity reported as percent inhibition of erythema/induration of lesion; 5/18; assay type: functional; outline: as §1
Mus musculus [13] = assay: Inhibition of Mouse active Arthus (MAA) reaction activity was determined for an ip dose of 150 mg/kg in mouse; 21-30%; assay type: functional; conditions: route intraperitoneal
Cavia porcellus [14] = assay: Tested in delayed hypersensitivity skin reaction (DHSR) after subcutaneous administration, activity reported as percent inhibition of erythema/induration of lesion; 4/12; assay type: functional; outline: as §1
[15] = Acute toxicity as LD50 value was determined in mice administered orally; assay type: organism-based; conditions: mouse, in vivo, po
[16] = Acute toxicity as LD50 value was determined in mice administered intraperitoneally; assay type: organism-based; conditions: mouse, in vivo, ip
[17] = Therapeutic ratio was determined for peroral administration; conditions: po; read-out: TR
[18] = Therapeutic ratio was determined for intraperitoneal administration; assay type: ADME; conditions: ip; read-out: TR
Mus musculus [19] = assay: Carrageenan-induced edema was determined value for oral administration; assay type: functional; conditions: read-out: ID50 (the source's name)
Outline: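 Adult male Sprague-Dawley (CD) rats, 160–200 g. Single dose in 1% CMC given 2 h before footpad injection of 0.05 mL 1% carrageenin in pyrogen-free saline. Paws removed and weighed at 3 h, with the contralateral paw as control. ID50 is the dose giving 50% edema inhibition.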

## CN1N=C2/C(=C/c3cccc(C(F)(F)F)c3)CS(=O)(=O)CC2C1c1cccc(C(F)(F)F)c1 (centres undefined)
Cavia porcellus [1]
  Activity: 4
Mus musculus [2]
  inhibition in vivo at 150 mg/kg: 41%

## CCCn1nc(-c2ccccc2)c2c1/C(=C/c1ccccc1)COC2
Mus musculus [3]
  inhibition in vivo at 150 mg/kg: 31%

## CCCn1nc(-c2ccc(Cl)cc2)c2c1/C(=C/c1ccc(Cl)cc1)CSC2
Mus musculus [2]
  inhibition in vivo at 150 mg/kg: 41%

## COc1ccc(/C=C2\CS(=O)(=O)CC3C2=NN(CCCN2CCN(C)CC2)C3c2ccc(OC)cc2)cc1 (centres undefined)
Cavia porcellus [4]
  Activity: 10
Mus musculus [5]
  inhibition in vivo at 75 mg/kg: 31%

## C#CCN1N=C2/C(=C/c3ccccc3)CS(=O)(=O)CC2C1c1ccccc1 (centres undefined)
Cavia porcellus [1]
  Activity: 4
Mus musculus [6]
  inhibition in vivo at 150 mg/kg: < 20%

## O=C(c1ccc(Cl)cc1)N1N=C2/C(=C/c3ccccc3)CS(=O)(=O)CC2C1c1ccccc1 (centres undefined)
Mus musculus [7]
  inhibition in vivo at 150 mg/kg: 31%
Cavia porcellus [8]
  Activity: 1

## CN1CCN(CCCN2N=C3/C(=C/c4ccccc4)CSCC3C2c2ccccc2)CC1 (centres undefined)
Mus musculus [2]
  inhibition in vivo at 150 mg/kg: 41%
Mus musculus [9]
  inhibition in vivo at 150 mg/kg: 21%
Cavia porcellus [10]
  Activity: 11

## O=C(c1ccccc1)N1N=C2/C(=C/c3ccccc3)CS(=O)(=O)CC2C1c1ccccc1 (centres undefined)
Mus musculus [11]
  Inhibition: 21%
Mus musculus [6]
  inhibition in vivo at 150 mg/kg: > 60%

## CCCN1N=C2/C(=C/c3ccccc3)CN(C)CC2C1c1ccccc1 (centres undefined)
Cavia porcellus [12]
  Activity: 5
Mus musculus [2]
  inhibition in vivo at 150 mg/kg: 41%

## CCCN1N=C2/C(=C/c3ccccc3)C[S+]([O-])CC2C1c1ccccc1 (single isomer, unassigned; isomer A)
Mus musculus [13]
  inhibition in vivo at 150 mg/kg: 21%

## CCCN1N=C2/C(=C/c3ccc(OC)cc3)C[S+]([O-])CC2C1c1ccc(OC)cc1 (single isomer, unassigned; isomer A)
Cavia porcellus [14]
  Activity: 4
Mus musculus [2]
  inhibition in vivo at 150 mg/kg: 41%

## CCCN1N=C2/C(=C/c3ccccc3)C[S+]([O-])CC2C1c1ccccc1 (single isomer, unassigned; isomer B)
Mus musculus [2]
  inhibition in vivo at 150 mg/kg: 41%

## COc1cc2c(c(OC)c1OC)-c1ccc(OC)c(=O)cc1[C@@H](NC(C)=O)CC2 [COLCHICINE]
[15]
  LD50: 13.5 mg/kg
[16]
  LD50: 3.5 mg/kg
[17]
  selectivity ratio: 1
[18]
  selectivity ratio: 1.5
Mus musculus [19]
  ED50: 13.2 mg/kg

## COc1ccc2c(c1)c(CC(=O)O)c(C)n2C(=O)c1ccc(Cl)cc1 [INDOMETHACIN]
[17]
  selectivity ratio: 0.04
Mus musculus [19]
  ED50: 517 mg/kg

## COc1ccc2cc([C@H](C)C(=O)O)ccc2c1 [NAPROXEN]
Mus musculus [19]
  ED50: 411 mg/kg
